In experiment [1] the target is Receptor tyrosine-protein kinase erbB-2 (Homo sapiens, UniProt P04626). Briefly: Inhibition of recombinant ERBB2. The following applies: read-out: IC50 (converted). The essentials:
(§1)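 Purified recombinant kinase, 50 µL reaction. 1 µM [γ-33P]-ATP with substrate; compound added in 10% DMSO. Tested over several concentrations; IC50 in g/mL.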

Experiment [2] has as its target Focal adhesion kinase 1 (Homo sapiens, UniProt Q05397). As to the kind of experiment: Inhibition of recombinant FAK. The following applies: read-out: IC50 (converted). The essentials: as §1
For experiment [3], the target named is Proto-oncogene tyrosine-protein kinase Src (Homo sapiens, UniProt P12931). Briefly: Inhibition of recombinant SRC. The following applies: read-out: IC50 (converted). The essentials:
as §1

The target in experiment [4] is T1, Receptor-type tyrosine-protein kinase FLT3 (Homo sapiens, UniProt P36888).
T1 sequence (P36888 whole entry): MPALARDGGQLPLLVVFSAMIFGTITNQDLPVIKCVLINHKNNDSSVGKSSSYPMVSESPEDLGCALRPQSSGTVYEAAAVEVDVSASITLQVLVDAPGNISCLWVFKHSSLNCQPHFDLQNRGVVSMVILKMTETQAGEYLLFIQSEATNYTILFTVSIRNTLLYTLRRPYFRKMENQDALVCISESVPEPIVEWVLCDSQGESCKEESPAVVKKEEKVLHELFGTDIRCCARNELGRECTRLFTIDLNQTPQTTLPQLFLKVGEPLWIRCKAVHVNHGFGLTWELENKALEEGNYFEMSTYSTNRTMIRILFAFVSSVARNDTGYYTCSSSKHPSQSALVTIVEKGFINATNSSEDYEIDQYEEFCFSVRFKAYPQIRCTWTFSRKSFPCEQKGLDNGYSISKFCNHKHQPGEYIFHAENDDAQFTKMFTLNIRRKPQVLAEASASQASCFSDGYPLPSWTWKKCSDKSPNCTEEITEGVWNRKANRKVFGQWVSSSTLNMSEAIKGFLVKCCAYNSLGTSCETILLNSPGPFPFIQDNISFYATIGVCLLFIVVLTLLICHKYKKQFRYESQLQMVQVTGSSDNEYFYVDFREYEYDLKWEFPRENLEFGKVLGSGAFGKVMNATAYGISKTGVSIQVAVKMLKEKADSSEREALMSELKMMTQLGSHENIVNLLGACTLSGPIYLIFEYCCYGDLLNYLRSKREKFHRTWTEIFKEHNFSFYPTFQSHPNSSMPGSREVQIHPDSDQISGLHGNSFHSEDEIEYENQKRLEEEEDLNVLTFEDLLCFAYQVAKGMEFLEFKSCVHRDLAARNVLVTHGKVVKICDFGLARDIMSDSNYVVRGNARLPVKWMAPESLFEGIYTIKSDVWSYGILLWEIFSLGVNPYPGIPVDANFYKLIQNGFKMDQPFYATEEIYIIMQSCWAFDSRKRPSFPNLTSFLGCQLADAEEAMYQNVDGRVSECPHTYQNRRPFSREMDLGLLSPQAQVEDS
Briefly: Inhibition of recombinant FLT3. A digest of the protocol: as §1

Experiment [5] addresses Hepatocyte growth factor receptor (Homo sapiens, UniProt P08581). As to the kind of experiment: Inhibition of recombinant MET. The following applies: read-out: IC50 (converted).
Experiment [6] concerns the target Platelet-derived growth factor receptor beta (Homo sapiens, UniProt P09619). As to the kind of experiment: Inhibition of recombinant PDGFRbeta.
In experiment [7] the target is Serine/threonine-protein kinase PLK1 (Homo sapiens, UniProt P53350). As to the kind of experiment: Inhibition of recombinant PLK1. The following applies: read-out: IC50 (converted). The essentials: as §1
In experiment [8] the target is T2, Aurora kinase B (Homo sapiens, UniProt Q96GD4). As to the kind of experiment: Inhibition of recombinant Aurora B phosphorylation in human HT29 cells. The format is cell-based, HT-29. The essentials: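 HT29 cells pretreated 90 min with 10 µM staurosporine, then compound 90 min at 37 °C, then calyculin A 30 min. Lysates captured on antibody-coated plates; phospho-histone H3 detected with anti-P-His H3 as the Aurora B read-out.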

In experiment [9] the target is Insulin-like growth factor 1 receptor (Homo sapiens, UniProt P08069). Briefly: Inhibition of recombinant IGF1R phosphorylation transfected in mouse embryonic fibroblast. A digest of the protocol:
(§2)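 Mouse embryonic fibroblasts stably transfected with FLT3 or IGF1-R; 90 min pretreatment with 10 µM staurosporine, compound 90 min at 37 °C. Stimulation with FLT3-ligand 5 min (FLT3) or IGF1 3 min (IGF1-R). Lysates captured on antibody-coated plates; autophosphorylation detected with antiphosphotyrosine PY99.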

The target in experiment [10] is Vascular endothelial growth factor receptor 2 (Homo sapiens, UniProt P35968). Briefly: Inhibition of recombinant VEGFR2 phosphorylation in human HUE cells. The format is cell-based. A digest of the protocol:
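Human endothelial HUE cells pretreated 90 min with 10 µM staurosporine, compound 90 min at 37 °C, then VEGF165 7 min. Lysates captured on antibody-coated plates; VEGF-R2 autophosphorylation detected with antiphosphotyrosine PY99.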

Experiment [11] concerns the target T1, Receptor-type tyrosine-protein kinase FLT3. As to the kind of experiment: Inhibition of recombinant FLT3 phosphorylation transfected in mouse embryonic fibroblast. A digest of the protocol:
as §2

Experiment [12] deals with L5178Y. As to the kind of experiment: Cytotoxicity against mouse L5178Y cells by MTT assay. The format is functional, cell-based. The essentials:
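Mouse L5178Y lymphoma cells; MTT microculture tetrazolium read-out, relative to untreated controls. Vehicle controls with 0.1% EGMME/DMSO. Triplicate wells, experiment repeated three times.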
A general note: Tetrazolium assays rely on reduction of a dye to a coloured formazan, in cell work by metabolically active cells.

For experiment [13], the system named is L5178Y. As to the kind of experiment: Cytotoxicity against mouse L5178Y cells at 10 ug/ml by MTT assay. The format is functional.
The target in experiment [14] is T3, NUAK family SNF1-like kinase 1 (Homo sapiens, UniProt O60285).
T3 sequence (O60285 whole entry): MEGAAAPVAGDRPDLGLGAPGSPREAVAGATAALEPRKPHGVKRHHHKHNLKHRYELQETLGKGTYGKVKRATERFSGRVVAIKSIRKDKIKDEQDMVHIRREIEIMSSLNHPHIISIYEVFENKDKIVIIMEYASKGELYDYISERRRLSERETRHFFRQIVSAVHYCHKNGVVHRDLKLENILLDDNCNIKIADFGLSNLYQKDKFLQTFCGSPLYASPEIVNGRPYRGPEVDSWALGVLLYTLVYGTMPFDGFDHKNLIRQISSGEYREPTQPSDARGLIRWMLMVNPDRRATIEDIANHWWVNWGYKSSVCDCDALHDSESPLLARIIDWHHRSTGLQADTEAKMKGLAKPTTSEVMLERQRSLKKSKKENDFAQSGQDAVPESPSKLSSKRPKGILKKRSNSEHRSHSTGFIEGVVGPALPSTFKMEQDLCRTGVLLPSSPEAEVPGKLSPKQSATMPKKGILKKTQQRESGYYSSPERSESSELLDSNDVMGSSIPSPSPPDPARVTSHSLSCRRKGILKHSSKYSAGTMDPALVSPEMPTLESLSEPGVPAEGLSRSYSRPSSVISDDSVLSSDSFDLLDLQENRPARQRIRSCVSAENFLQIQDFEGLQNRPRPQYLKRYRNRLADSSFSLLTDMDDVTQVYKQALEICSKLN
As to the kind of experiment: Inhibition of recombinant ARK5.

The target in experiment [15] is T2, Aurora kinase B. Briefly: Inhibition of recombinant Aurora B. The essentials: as §1
Experiment [16] has as its target Cyclin-dependent kinase 2 (Homo sapiens, UniProt P24941). As to the kind of experiment: Inhibition of recombinant CDK2/CycA. The following applies: read-out: IC50 (converted). The essentials:
as §1

Experiment [17] concerns the target Mitogen-activated protein kinase kinase kinase 8 (Homo sapiens, UniProt P41279). Briefly: Inhibition of recombinant COT. The following applies: read-out: IC50 (converted).

Results on one compound are retold here after ChEMBL document CHEMBL1157406, “Cytotoxic metabolites from the fungal endophyte Alternaria sp. and their subsequent detection in its host plant Polygonum senegalense” (J Nat Prod, 2008).

SMILES strings stand for the structures. ≈ marks a conversion by molar mass, not a printed value.

T2 sequence (Q96GD4 whole entry): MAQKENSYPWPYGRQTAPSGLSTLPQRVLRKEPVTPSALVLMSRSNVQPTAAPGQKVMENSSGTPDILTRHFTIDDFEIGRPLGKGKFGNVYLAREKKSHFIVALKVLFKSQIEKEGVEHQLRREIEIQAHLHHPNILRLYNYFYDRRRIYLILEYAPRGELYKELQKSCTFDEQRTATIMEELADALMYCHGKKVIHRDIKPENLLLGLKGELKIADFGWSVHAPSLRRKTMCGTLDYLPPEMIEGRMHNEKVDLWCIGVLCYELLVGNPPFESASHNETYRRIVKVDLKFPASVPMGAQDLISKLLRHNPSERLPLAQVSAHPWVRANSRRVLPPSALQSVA
Chain of Platelet-derived growth factor receptor beta (P09619 whole entry): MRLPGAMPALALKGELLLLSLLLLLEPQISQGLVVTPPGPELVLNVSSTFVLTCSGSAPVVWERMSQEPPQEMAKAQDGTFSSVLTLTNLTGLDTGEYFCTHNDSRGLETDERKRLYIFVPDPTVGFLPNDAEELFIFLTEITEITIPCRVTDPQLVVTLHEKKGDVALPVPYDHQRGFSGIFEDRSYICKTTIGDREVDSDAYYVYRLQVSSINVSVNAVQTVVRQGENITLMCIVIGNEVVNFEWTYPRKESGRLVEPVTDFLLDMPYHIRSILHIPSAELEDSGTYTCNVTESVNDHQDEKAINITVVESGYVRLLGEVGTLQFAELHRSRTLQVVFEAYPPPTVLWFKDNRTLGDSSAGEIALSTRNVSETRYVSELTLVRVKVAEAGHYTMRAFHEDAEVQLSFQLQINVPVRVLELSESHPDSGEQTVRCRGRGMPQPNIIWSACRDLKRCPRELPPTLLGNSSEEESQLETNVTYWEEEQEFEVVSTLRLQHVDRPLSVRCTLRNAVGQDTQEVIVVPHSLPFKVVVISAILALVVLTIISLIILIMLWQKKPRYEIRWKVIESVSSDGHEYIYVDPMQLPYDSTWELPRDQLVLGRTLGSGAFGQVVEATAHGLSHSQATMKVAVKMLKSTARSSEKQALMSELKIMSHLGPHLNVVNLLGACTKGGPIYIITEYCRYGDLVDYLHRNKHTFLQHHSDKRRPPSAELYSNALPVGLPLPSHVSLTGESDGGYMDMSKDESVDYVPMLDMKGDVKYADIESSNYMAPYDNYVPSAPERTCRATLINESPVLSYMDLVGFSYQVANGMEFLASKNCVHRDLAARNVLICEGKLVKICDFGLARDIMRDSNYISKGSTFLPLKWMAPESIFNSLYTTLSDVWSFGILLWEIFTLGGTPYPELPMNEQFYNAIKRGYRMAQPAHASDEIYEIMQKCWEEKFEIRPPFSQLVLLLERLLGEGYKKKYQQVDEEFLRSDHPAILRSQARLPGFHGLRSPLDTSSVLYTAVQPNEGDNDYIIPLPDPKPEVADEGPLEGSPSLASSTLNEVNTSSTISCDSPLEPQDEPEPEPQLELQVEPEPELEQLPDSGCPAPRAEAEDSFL
Chain of Mitogen-activated protein kinase kinase kinase 8 (P41279 whole entry): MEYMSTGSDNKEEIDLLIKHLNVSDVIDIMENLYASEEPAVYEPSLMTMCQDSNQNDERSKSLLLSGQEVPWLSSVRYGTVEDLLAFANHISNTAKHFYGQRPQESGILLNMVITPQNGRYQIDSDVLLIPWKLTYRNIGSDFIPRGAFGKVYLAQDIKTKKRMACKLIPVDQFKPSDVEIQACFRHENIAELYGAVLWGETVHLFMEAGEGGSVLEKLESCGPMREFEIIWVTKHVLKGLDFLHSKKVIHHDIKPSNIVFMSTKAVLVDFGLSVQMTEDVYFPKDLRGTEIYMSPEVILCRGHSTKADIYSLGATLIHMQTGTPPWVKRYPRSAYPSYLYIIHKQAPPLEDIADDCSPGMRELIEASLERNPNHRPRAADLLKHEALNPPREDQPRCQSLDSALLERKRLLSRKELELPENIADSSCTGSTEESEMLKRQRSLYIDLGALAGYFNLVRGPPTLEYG
Chain of Receptor tyrosine-protein kinase erbB-2 (P04626 whole entry): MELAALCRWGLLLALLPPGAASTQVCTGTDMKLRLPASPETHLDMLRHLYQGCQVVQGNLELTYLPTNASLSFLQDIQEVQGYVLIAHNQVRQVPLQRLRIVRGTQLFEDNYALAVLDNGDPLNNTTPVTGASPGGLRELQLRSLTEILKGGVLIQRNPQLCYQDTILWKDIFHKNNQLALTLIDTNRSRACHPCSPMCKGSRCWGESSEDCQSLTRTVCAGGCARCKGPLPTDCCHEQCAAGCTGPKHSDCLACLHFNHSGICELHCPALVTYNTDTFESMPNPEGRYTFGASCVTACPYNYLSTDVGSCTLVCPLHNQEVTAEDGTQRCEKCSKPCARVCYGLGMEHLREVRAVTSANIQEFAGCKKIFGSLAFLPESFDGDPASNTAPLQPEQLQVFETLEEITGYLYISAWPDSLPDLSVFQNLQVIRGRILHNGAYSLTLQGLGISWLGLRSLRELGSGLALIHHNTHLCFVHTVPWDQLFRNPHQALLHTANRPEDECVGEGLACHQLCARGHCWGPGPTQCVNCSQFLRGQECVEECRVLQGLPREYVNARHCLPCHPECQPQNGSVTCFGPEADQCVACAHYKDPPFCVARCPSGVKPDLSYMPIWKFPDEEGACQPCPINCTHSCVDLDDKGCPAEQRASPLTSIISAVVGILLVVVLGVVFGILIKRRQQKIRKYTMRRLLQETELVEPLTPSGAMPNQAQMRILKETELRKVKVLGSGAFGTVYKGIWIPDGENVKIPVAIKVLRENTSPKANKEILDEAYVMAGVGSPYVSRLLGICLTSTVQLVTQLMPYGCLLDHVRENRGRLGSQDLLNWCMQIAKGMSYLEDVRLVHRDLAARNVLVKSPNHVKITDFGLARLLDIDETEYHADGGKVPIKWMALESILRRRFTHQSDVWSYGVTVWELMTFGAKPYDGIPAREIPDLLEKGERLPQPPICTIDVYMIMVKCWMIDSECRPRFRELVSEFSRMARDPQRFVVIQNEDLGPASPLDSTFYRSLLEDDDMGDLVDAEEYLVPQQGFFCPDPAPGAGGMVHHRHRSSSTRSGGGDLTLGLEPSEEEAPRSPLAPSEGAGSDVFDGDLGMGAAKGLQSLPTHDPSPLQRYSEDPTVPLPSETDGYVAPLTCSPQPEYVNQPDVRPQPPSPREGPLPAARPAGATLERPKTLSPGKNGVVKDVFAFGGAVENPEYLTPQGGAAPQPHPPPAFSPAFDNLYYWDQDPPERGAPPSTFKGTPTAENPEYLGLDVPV
Chain of Hepatocyte growth factor receptor (P08581 whole entry): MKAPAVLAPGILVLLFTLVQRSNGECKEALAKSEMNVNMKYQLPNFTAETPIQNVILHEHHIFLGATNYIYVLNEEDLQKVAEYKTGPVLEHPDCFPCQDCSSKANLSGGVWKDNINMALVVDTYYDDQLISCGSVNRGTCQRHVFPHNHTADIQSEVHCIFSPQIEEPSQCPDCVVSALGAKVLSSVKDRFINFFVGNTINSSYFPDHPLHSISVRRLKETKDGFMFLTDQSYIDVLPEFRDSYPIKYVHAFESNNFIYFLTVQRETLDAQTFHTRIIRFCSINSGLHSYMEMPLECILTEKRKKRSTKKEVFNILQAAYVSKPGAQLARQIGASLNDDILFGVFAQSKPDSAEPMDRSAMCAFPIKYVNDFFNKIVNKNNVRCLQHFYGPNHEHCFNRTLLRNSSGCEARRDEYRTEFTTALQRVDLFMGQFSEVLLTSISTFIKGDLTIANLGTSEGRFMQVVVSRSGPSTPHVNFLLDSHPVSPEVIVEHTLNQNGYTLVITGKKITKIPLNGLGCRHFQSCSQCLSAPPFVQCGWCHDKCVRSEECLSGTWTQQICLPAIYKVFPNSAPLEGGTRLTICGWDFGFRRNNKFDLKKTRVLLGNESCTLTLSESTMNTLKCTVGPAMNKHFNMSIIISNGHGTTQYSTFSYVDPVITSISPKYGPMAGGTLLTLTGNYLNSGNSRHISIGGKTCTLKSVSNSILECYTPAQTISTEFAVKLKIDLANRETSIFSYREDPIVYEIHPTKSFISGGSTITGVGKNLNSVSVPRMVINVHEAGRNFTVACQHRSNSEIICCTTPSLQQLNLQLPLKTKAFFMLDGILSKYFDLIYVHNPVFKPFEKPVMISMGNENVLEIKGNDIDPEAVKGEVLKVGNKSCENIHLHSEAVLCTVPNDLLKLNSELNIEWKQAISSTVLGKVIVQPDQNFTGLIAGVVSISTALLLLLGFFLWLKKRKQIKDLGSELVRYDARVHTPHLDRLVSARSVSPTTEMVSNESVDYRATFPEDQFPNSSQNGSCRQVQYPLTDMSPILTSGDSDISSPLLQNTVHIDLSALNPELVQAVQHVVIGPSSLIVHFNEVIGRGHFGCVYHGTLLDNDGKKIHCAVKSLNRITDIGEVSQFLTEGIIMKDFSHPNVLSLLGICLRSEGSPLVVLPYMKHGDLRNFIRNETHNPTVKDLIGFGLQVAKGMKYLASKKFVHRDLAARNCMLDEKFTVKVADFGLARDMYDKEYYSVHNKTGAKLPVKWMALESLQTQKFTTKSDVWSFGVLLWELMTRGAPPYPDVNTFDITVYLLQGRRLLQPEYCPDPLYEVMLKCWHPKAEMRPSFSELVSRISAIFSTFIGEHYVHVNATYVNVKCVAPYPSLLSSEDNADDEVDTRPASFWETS
Chain of Proto-oncogene tyrosine-protein kinase Src (P12931 2-536 limits assumed): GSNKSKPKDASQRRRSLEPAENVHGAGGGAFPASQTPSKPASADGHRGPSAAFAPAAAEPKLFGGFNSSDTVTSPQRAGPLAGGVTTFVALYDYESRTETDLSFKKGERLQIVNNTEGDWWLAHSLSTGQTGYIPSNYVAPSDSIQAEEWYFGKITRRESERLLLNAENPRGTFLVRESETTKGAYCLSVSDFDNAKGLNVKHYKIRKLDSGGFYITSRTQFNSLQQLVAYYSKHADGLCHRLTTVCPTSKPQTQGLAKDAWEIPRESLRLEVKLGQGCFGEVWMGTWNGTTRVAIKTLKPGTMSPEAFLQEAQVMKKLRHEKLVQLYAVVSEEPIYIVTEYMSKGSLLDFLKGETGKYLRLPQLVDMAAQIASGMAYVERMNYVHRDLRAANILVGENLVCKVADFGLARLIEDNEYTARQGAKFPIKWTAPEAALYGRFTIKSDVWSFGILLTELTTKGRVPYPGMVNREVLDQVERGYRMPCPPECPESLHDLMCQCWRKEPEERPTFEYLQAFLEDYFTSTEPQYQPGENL

Turning to `Cc1cc(O)cc2oc(=O)c3c(O)cc(O)cc3c12` [ALTERNARIOL], the IC50 in experiment [1] is 36.4 µM; in [2] it was 9.29 µM; in experiment [3], 17 µM; in experiment [4], 4.3 ×10⁻⁷ g/ml; in [5] it was 20.9 µM; in [6], 8.9 ×10⁻⁷ g/ml. In addition, the IC50 in experiment [7] was 26.7 µM; in [8], 3.87 µM; in experiment [9], 3.87 µM; in experiment [10], 3.87 µM; in [11], 3.87 µM; in [14], 9.5 ×10⁻⁷ g/ml. Besides, the IC50 is 4.2 ×10⁻⁷ g/ml in [15], 12.8 µM in experiment [16] and 31 µM in experiment [17]. In [12], the response was half-maximal at 1.7 µg/mL (≈ 6.58 µM) (EC50). Further, in experiment [13], the Activity was determined as 3.7%.
